Experimental data as given in ChEMBL document CHEMBL1124564, “Ester derivatives of 2,6-bis(1-pyrrolidinylmethyl)-4-benzamidophenol as short-acting antiarrhythmic agents. 1” (J Med Chem, 1989).
≈ marks a conversion by molar mass, not a printed value.

Assays:
Cavia porcellus = organism: Cavia porcellus; test: Inhibition of acetylstrophantidin induced arrhythmia in guinea pig isolated right atria.; type: functional; settings: read-out: ED50 (the source's name)
Procedure, shortened: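 Isolated atrium in prewarmed 37 °C Krebs on an isometric force transducer, tension about 500 mg, equilibrated 1 h. Arrhythmogen (ethanolic stock) added at 5.0 μg/mL, raised to 7.5 μg/mL after 30 min if no arrhythmia. After 45 min, compound given in incremental doses every 20 min. ED is the cumulative dose restoring sinus rhythm for at least 3 min.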

[1] = Distribution coefficient of compound was determined in octanol-water system; type: physicochemical
[2] = Biological half-life was evaluated in whole human blood; type: ADME, organism-based
Procedure, shortened: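 Fresh heparinized blood from male volunteers and compound in saline preincubated separately 5 min at 37 °C, then mixed 1:1 (final 25 μg/mL) and shaken at 37 °C for 0, 1, 2.5, 5.0, 10, 20, 30 and 60 min. Stopped with acetonitrile, proteins spun down, supernatant assayed by HPLC on phenyl column. Half-life is the time to 50% loss of compound.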

Canis familiaris = organism: Canis familiaris; test: Inhibition of ouabain induced arrhythmia in the dog.; type: functional, Canis lupus familiaris
Procedure, shortened: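 Adult male mongrel dogs (10–17 kg) under pentobarbital (30 mg/kg iv), intubated, spontaneous breathing, lead II ECG. Ouabain iv bolus: 40 μg/kg, then 20 μg/kg at 30 min, then 5–10 μg/kg every 15 min until stable ventricular arrhythmia (>95% ectopic complexes) lasted 15 min. Compound infused iv at 0.5 mg/kg per min until sinus rhythm held ≥10 min.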

Compound | Distribution coefficient [1] | half-life [2] [min] | EC50 (Cavia porcellus) [µg/mL] | Active dose (Canis familiaris) [mg/kg]
O=C(O)Cc1cc(CN2CCCC2)c(O)c(CN2CCCC2)c1 | – | – | > 200 | –
CC(C)OC(=O)CCc1cc(CN2CCCC2)c(O)c(CN2CCCC2)c1 | 0.62 | – | 4 (≈ 10.7 µM) | –
CCCCOC(=O)CCCc1cc(CN2CCCC2)c(O)c(CN2CCCC2)c1 | 12.8 | 0.77 | 0.33 (≈ 0.82 µM) | –
O=C(O)c1cc(CN2CCCC2)c(O)c(CN2CCCC2)c1 | – | – | > 30 | >60
CC(C)OC(=O)c1cc(CN2CCCC2)c(O)c(CN2CCCC2)c1 | 0.37 | – | 11.4 (≈ 32.9 µM) | –
CC(C)COC(=O)CCCc1cc(CN2CCCC2)c(O)c(CN2CCCC2)c1 | 7.24 | 1.96 | 2 (≈ 4.97 µM) | –
CCCCOC(=O)CCc1cc(CN2CCCC2)c(O)c(CN2CCCC2)c1 | 2 | 22.1 | 2.5 (≈ 6.43 µM) | 11
CCOC(=O)CCc1ccc(NC(=O)c2cc(CN3CCCC3)c(O)c(CN3CCCC3)c2)cc1 | – | – | – | 10.9
CCOC(=O)/C=C/c1ccc(NC(=O)c2cc(CN3CCCC3)c(O)c(CN3CCCC3)c2)cc1 | – | – | – | 17.5
CC(C)COC(=O)CCc1cc(CN2CCCC2)c(O)c(CN2CCCC2)c1 | 1.54 | 25.9 | 14 (≈ 36 µM) | 5
CCOC(=O)c1ccccc1NC(=O)c1cc(CN2CCCC2)c(O)c(CN2CCCC2)c1 | – | – | – | 1.75
CC(C)COC(=O)c1cc(CN2CCCC2)c(O)c(CN2CCCC2)c1 | 1.47 | – | 2.3 (≈ 6.38 µM) | –
CCCOC(=O)Cc1cc(CN2CCCC2)c(O)c(CN2CCCC2)c1 | 0.43 | 18.5 | 10.3 (≈ 28.6 µM) | 8.8
O=C(O)CCc1cc(CN2CCCC2)c(O)c(CN2CCCC2)c1 | – | – | > 1000 | –
CCOC(=O)c1ccc(NC(=O)c2cc(CN3CCCC3)c(O)c(CN3CCCC3)c2)cc1 | – | – | – | 19
O=C(Nc1ccccc1)c1cc(CN2CCCC2)c(O)c(CN2CCCC2)c1 | 0.42 | – | 11 (≈ 29 µM) | 2.5

The next lines start with results.

Distribution coefficient [1] | half-life [2] [min] | Compound | EC50 (Cavia porcellus) [µg/mL] | Active dose (Canis familiaris) [mg/kg]
1.25 | 8.7 | CC(C)COC(=O)Cc1cc(CN2CCCC2)c(O)c(CN2CCCC2)c1 | 5 (≈ 13.4 µM) | 11.8
0.39 | – | CC(C)OC(=O)Cc1cc(CN2CCCC2)c(O)c(CN2CCCC2)c1 | 1 (≈ 2.77 µM) | –
0.18 | – | CCOC(=O)Cc1cc(CN2CCCC2)c(O)c(CN2CCCC2)c1 | 17.2 (≈ 49.6 µM) | >7.5
0.78 | 36.1 | CCCOC(=O)CCc1cc(CN2CCCC2)c(O)c(CN2CCCC2)c1 | 7 (≈ 18.7 µM) | 3
1.12 | – | CCC(C)OC(=O)c1cc(CN2CCCC2)c(O)c(CN2CCCC2)c1 (configuration not stated) | 6.7 (≈ 18.6 µM) | 6.8
1.5 | 9.5 | CCCCOC(=O)Cc1cc(CN2CCCC2)c(O)c(CN2CCCC2)c1 | 13.3 (≈ 35.5 µM) | 7.3
– | 2.1 | CCCOC(=O)CCCc1cc(CN2CCCC2)c(O)c(CN2CCCC2)c1 | – | –
13.71 | – | O=C(NCC1CCCCN1)c1cc(OCC(F)(F)F)ccc1OCC(F)(F)F (configuration not stated) [FLECAINIDE] | 6 (≈ 14.5 µM) | 2.3
19.19 | – | CCN(CC)CC(=O)Nc1c(C)cccc1C [LIDOCAINE] | 6 (≈ 25.6 µM) | 10.1
